Test [1] has as its target Mitogen-activated protein kinase 11 (Homo sapiens) (UniProt Q15759). Put plainly: Inhibition of P38beta MAPK (unknown origin) at 10 uM. The essentials: (§1)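 Dundee human kinase selectivity panel (77 kinases); test compound at 1 and 10 μM, percentage kinase inhibition recorded.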
Test [2] concerns the target Glycogen synthase kinase-3 (Sus scrofa, UniProt B2LUN4+I6LNT8). The test can be described thus: Inhibition of pig GSK-3alpha/beta. The essentials: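 Native affinity-purified porcine GSK-3 in the radiometric assay: 40 μM GS-1 peptide, 15 μM γ-33P-ATP, pH 7.5 Tris/MgCl2/EGTA/DTT/heparin/BSA buffer, 30 min at 30 °C, P81 filter binding and scintillation counting. IC50 from dose-response curves with triplicate points; top concentration 10 or 100 μM.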

Test [3] can be described thus: Inhibition of Trypanosoma cruzi GSK-3.
Test [4] has as its target RAC-alpha serine/threonine-protein kinase (Homo sapiens) (UniProt P31749). Put plainly: Inhibition of PKB alpha (unknown origin) at 10 uM. The essentials:
as §1

The nature of test [5]: Inhibition of Cryptosporidium parvum recombinant His6-tagged GSK-3 expressed in Escherichia coli using GS-1 peptide as substrate after 30 mins by scintillation counting analysis in presence of gamma-33P-ATP. The essentials:
(§2)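 His6-tagged recombinant GSK-3 expressed in E. coli (TOP10/pBAD-Thio-TOPO for P. falciparum and T. gondii, arabinose-induced; BL21(DE3)-pRARE2/pET15 for C. parvum, IPTG at 15 °C), Ni-NTA purified. Assayed with 40 μM GS-1 phosphopeptide, 15 μM γ-33P-ATP in pH 7.5 Tris buffer with MgCl2, EGTA, DTT, heparin, BSA; 30 min, 30 °C; P81 paper, phosphoric acid washes, scintillation counting. DMSO controls; dose-response IC50, triplicate points.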

Test [6] in a line: Inhibition of Plasmodium falciparum recombinant GSK-3 by radiometric protein kinase assay. In a few lines:
as §2

The target in test [7] is Serine/threonine-protein kinase Chk2 (Homo sapiens) (UniProt O96017). Put plainly: Inhibition of CHK2 (unknown origin) at 10 uM. The essentials:
as §1

The target of test [8] is T1, Serine/threonine-protein kinase BRSK2 (Homo sapiens) (UniProt Q8IWQ3).
T1 sequence (whole entry): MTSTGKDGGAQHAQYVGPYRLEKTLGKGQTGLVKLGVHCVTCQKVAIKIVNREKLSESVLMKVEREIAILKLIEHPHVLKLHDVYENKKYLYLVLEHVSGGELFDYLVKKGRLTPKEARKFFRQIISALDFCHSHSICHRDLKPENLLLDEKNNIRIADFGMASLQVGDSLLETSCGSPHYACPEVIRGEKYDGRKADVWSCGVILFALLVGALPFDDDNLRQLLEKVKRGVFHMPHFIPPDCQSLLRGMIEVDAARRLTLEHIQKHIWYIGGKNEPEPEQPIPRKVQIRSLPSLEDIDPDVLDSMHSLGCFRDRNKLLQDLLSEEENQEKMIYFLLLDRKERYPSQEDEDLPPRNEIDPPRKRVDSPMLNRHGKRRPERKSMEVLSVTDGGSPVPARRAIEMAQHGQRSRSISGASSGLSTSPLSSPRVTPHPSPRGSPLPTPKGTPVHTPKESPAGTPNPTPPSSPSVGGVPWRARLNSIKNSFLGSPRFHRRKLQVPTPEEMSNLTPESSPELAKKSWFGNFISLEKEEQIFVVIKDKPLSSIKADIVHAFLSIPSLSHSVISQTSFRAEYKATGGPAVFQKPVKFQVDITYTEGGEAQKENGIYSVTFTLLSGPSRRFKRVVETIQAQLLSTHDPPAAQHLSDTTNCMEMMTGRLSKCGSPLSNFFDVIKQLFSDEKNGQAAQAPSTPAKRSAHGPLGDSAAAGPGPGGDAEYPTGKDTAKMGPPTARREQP
Put plainly: Inhibition of BRSK2 (unknown origin) at 10 uM. In a few lines:
as §1

A short description of test [9]: Inhibition of Leishmania donovani GSK-3.
Test [10] in a line: Inhibition of Plasmodium falciparum recombinant His6-tagged GSK-3 expressed in Escherichia coli using GS-1 peptide as substrate after 30 mins by scintillation counting analysis in presence of gamma-33P-ATP. The essentials:
as §2

One molecule from ChEMBL document CHEMBL2311539, “3,6-Diamino-4-(2-halophenyl)-2-benzoylthieno[2,3-b]pyridine-5-carbonitriles are selective inhibitors of Plasmodium falciparum glycogen synthase kinase-3” (J Med Chem, 2013) can be followed below.

SMILES strings stand for the structures.

Mitogen-activated protein kinase 11 (Homo sapiens), sequence (Q15759 whole entry): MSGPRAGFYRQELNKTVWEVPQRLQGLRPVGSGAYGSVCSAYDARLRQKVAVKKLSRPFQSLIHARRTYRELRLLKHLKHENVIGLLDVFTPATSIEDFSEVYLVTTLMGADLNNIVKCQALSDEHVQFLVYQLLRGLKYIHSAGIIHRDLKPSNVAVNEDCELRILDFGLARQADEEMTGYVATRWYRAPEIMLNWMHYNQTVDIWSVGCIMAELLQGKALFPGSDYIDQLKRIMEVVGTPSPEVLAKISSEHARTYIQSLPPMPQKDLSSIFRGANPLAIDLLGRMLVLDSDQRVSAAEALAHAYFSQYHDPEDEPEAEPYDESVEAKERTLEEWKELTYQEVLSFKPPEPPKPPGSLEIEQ
RAC-alpha serine/threonine-protein kinase (Homo sapiens), sequence (P31749 whole entry): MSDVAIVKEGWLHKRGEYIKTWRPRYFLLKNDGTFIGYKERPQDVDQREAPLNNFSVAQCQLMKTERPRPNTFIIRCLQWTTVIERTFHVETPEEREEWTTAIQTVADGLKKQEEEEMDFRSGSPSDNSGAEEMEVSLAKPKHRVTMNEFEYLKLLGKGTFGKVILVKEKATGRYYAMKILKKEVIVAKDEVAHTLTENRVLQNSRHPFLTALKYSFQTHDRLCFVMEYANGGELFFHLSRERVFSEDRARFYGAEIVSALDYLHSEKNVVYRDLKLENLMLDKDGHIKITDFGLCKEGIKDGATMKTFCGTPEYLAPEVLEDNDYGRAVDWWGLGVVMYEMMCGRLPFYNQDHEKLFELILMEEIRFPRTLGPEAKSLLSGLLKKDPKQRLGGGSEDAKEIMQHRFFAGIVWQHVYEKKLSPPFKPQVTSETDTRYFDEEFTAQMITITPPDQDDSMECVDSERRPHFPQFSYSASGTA
Serine/threonine-protein kinase Chk2 (Homo sapiens), sequence (O96017 whole entry): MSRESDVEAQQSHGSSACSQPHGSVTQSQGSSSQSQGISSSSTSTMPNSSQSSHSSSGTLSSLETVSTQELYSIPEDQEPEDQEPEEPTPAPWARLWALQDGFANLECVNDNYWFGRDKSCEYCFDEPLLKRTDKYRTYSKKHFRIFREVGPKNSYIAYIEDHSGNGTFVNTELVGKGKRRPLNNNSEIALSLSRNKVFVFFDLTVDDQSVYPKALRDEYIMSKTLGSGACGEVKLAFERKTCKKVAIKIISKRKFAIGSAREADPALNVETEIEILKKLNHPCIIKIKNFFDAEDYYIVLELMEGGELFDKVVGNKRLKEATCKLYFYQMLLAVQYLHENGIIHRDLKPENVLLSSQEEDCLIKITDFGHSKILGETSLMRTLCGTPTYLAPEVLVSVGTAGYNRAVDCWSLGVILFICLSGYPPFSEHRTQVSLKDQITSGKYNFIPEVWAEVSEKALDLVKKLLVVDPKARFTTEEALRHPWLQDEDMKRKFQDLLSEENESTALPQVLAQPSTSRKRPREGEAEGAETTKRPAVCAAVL

`N#Cc1c(N)nc2sc(C(=O)c3cccc(Cl)c3)c(N)c2c1-c1ccccc1Cl`: the inhibition (as a rule, how much of the control response was suppressed) in [1] is greater than 50%; in test [4], greater than 80%; in test [7], greater than 50%; in test [8] it was greater than 50%. Moreover, the IC50 (commonly the concentration at which inhibition is half-maximal) is greater than 10 µM in [2]; greater than 100 µM in [3]; greater than 100 µM in [5]; 0.48 µM in [6]; 72 µM in test [9]; 0.48 µM in [10].
